Source: ChEMBL document CHEMBL1157038, “Synthesis and in vitro microbiological evaluation of an array of biolabile 2-morpholino-N-(4,6-diarylpyrimidin-2-yl)acetamides” (2010)
Converted amounts (≈) assume the structure as drawn.

Tests used:
Assay type in all cases: functional
[1] = tested on: Nannizzia gypsea; assay: Antifungal activity against Microsporum gypseum after 1 to 7 days by twofold serial dilution method
Method in brief: (§1)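 Test compounds were made as 1 mg/mL DMSO stocks. Spores from 1–7 day Sabouraud agar slants were suspended in Sabouraud dextrose broth at pH 5.6. Final inoculum 1.1–1.5×10² cfu/mL. First dilution was 0.4 mL stock plus 1.6 mL seeded broth, followed by six twofold serial dilutions. Controls held seeded broth only. Incubated at 28 °C; MIC read visually after 72–96 h.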

[2] = tested on: Aspergillus flavus; assay: Antifungal activity against Aspergillus flavus after 1 to 7 days by twofold serial dilution method; method in brief: as §1
[3] = tested on: Rhizopus; assay: Antifungal activity against Rhizopus after 1 to 7 days by twofold serial dilution method; method in brief: as §1
[4] = tested on: Mucor; assay: Antifungal activity against Mucor after 1 to 7 days by twofold serial dilution method; method in brief: as §1
[5] = tested on: Vibrio cholerae; assay: Antibacterial activity against Vibrio cholerae after 24 hrs by twofold serial dilution method
[6] = tested on: Escherichia coli; assay: Antibacterial activity against Escherichia coli after 24 hrs by twofold serial dilution method
Method in brief: (§2)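 Compounds dissolved in DMSO as 1 mg/mL stock. Seeded nutrient broth prepared from 24 h nutrient agar cultures, adjusted by plate count. Final inoculum 10⁵ cfu/mL at pH 7.4. First dilution was 0.4 mL stock in 1.6 mL seeded broth, then serial twofold through six dilutions. Seeded-broth-only tubes served as controls. Incubated at 37 °C; MIC read visually at 24 h.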

[7] = tested on: Klebsiella pneumoniae; assay: Antibacterial activity against Klebsiella pneumoniae after 24 hrs by twofold serial dilution method; method in brief: as §2
[8] = tested on: Staphylococcus aureus; assay: Antibacterial activity against Staphylococcus aureus after 24 hrs by twofold serial dilution method; method in brief: as §2
[9] = tested on: Pseudomonas; assay: Antibacterial activity against Pseudomonas after 24 hrs by twofold serial dilution method; method in brief: as §2

| Compound | MIC [1] [µg/mL] | MIC [2] [µg/mL] | MIC [3] [µg/mL] | MIC [4] [µg/mL] | MIC [5] [µg/mL] | MIC [6] [µg/mL] | MIC [7] [µg/mL] | MIC [8] [µg/mL] | MIC [9] [µg/mL] |
| --- | --- | --- | --- | --- | --- | --- | --- | --- | --- |
| OC(Cn1cncn1)(Cn1cncn1)c1ccc(F)cc1F [FLUCONAZOLE] | 25 (≈ 81.6 µM) | 50 (≈ 163 µM) | 25 (≈ 81.6 µM) | 25 (≈ 81.6 µM) |  |  |  |  |  |
| COc1ccc(-c2cc(-c3ccccc3)nc(NC(=O)CN3CCOCC3)n2)cc1 | 100 (≈ 247 µM) | 100 (≈ 247 µM) | 100 (≈ 247 µM) | 200 (≈ 494 µM) | 100 (≈ 247 µM) | 200 (≈ 494 µM) | 100 (≈ 247 µM) | 50 (≈ 124 µM) | 50 (≈ 124 µM) |
| O=C(CN1CCOCC1)Nc1nc(-c2ccccc2)cc(-c2ccc(F)cc2)n1 | 200 (≈ 510 µM) | 6.25 (≈ 15.9 µM) | 100 (≈ 255 µM) | 50 (≈ 127 µM) | 50 (≈ 127 µM) | 50 (≈ 127 µM) | 6.25 (≈ 15.9 µM) | 200 (≈ 510 µM) | 100 (≈ 255 µM) |
| O=C(CN1CCOCC1)Nc1nc(-c2ccccc2)cc(-c2ccccc2)n1 | 200 (≈ 534 µM) | 200 (≈ 534 µM) | 100 (≈ 267 µM) | 100 (≈ 267 µM) | 200 (≈ 534 µM) | 200 (≈ 534 µM) | 50 (≈ 134 µM) | 200 (≈ 534 µM) | 100 (≈ 267 µM) |
| Cc1ccc(-c2cc(-c3ccc(F)cc3)nc(NC(=O)CN3CCOCC3)n2)cc1 | 12.5 (≈ 30.8 µM) | 200 (≈ 492 µM) | 50 (≈ 123 µM) | 100 (≈ 246 µM) | 12.5 (≈ 30.8 µM) | 50 (≈ 123 µM) | 50 (≈ 123 µM) | 12.5 (≈ 30.8 µM) | 100 (≈ 246 µM) |
| COc1ccc(-c2cc(-c3ccc(C)cc3)nc(NC(=O)CN3CCOCC3)n2)cc1 | 50 (≈ 119 µM) | 100 (≈ 239 µM) | 12.5 (≈ 29.9 µM) | 50 (≈ 119 µM) | 12.5 (≈ 29.9 µM) | 200 (≈ 478 µM) | 50 (≈ 119 µM) | 100 (≈ 239 µM) | 50 (≈ 119 µM) |
| Cc1ccc(-c2cc(-c3ccccc3)nc(NC(=O)CN3CCOCC3)n2)cc1 | 50 (≈ 129 µM) | 100 (≈ 257 µM) | 50 (≈ 129 µM) | 50 (≈ 129 µM) | 100 (≈ 257 µM) | 50 (≈ 129 µM) | 100 (≈ 257 µM) | 50 (≈ 129 µM) | 50 (≈ 129 µM) |
| COc1ccc(-c2cc(-c3ccc(F)cc3)nc(NC(=O)CN3CCOCC3)n2)cc1 | 100 (≈ 237 µM) | 6.25 (≈ 14.8 µM) | 200 (≈ 473 µM) | 6.25 (≈ 14.8 µM) | 100 (≈ 237 µM) | 50 (≈ 118 µM) | 100 (≈ 237 µM) | 200 (≈ 473 µM) | 6.25 (≈ 14.8 µM) |
| O=C(O)c1cn(C2CC2)c2cc(N3CCNCC3)c(F)cc2c1=O [CIPROFLOXACIN] |  |  |  |  | 50 (≈ 151 µM) | 25 (≈ 75.4 µM) |  |  | 25 (≈ 75.4 µM) |
| O=C(CN1CCOCC1)Nc1nc(-c2ccc(F)cc2)cc(-c2ccc(F)cc2)n1 | 100 (≈ 244 µM) | 12.5 (≈ 30.5 µM) | 6.25 (≈ 15.2 µM) | 6.25 (≈ 15.2 µM) | 50 (≈ 122 µM) | 6.25 (≈ 15.2 µM) | 50 (≈ 122 µM) | 100 (≈ 244 µM) | 6.25 (≈ 15.2 µM) |
